Source: article PMC2585982 (Toxicology and applied pharmacology, 2008)
pEC50: −log10 of the molar value.

How the values were obtained:
rat PXR = details: read-out: EC50, activation of rat PXR; ref Yang and Yan, 2007; cited from earlier work
human PXR = details: read-out: EC50, activation of human PXR; ref Yang and Yan, 2007; cited from earlier work
P450s 1A1/2 = experiment: Liver microsomal P450 1A activity; format: in vivo, mice; details: C57BL/6 mice, 100 mg/kg p.o. 3 days, vs corn oil
P450s 2B9/10 = experiment: Liver microsomal P450 2B activity; format: in vivo, mice; details: C57BL/6 mice, 100 mg/kg p.o. 3 days, vs corn oil
P450 3A11 [1] = experiment: Liver microsomal P450 3A activity; format: in vivo, mice; details: mouse, in vivo, po, 100 mg/kg
P450 = experiment: Liver microsomal P450 content after oral dosing of mice; format: in vivo; details: C57BL/6 mice, 100 mg/kg p.o. 3 days, vs corn oil
NQO = experiment: Liver cytosolic NQO activity; format: in vivo, mice; details: C57BL/6 mice, 100 mg/kg p.o. 3 days, vs corn oil
GSTμ = experiment: Western blot of liver cytosol, GSTμ protein expression; format: in vivo, mice; details: C57BL/6 mice, 100 mg/kg p.o. 3 days
P450 1A1/1A2 = details: mouse, in vivo, po, 100 mg/kg
P450 2B10 = experiment: Western blot of liver microsomes, P450 2B10 protein expression; details: C57BL/6 mice, 100 mg/kg p.o. 3 days
P450 3A11 [2] = experiment: Western blot of liver microsomes, P450 3A11 protein expression; details: C57BL/6 mice, 100 mg/kg p.o. 3 days
PXR [3] = molecular target: T1, PXR (Mus musculus, UniProt O54915); experiment: GAL-PXR reporter assay; format: cell-based; details: CV-1 cells, 18–24 h
T1 sequence (O54915 143-430 limits assumed): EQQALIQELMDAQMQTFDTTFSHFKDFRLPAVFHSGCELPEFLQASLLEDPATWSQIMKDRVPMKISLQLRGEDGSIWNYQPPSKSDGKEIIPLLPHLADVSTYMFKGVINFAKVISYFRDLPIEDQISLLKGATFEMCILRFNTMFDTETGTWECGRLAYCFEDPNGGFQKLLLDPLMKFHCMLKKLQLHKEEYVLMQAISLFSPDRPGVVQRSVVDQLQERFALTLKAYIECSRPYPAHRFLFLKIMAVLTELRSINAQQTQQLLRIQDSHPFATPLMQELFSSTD

PXR [4] = molecular target: T2, PXR (Mus musculus, UniProt O54915); experiment: PXR-DR3 reporter assay; format: cell-based; details: CV-1 cells, full length PXR
T2 sequence (O54915 1-431): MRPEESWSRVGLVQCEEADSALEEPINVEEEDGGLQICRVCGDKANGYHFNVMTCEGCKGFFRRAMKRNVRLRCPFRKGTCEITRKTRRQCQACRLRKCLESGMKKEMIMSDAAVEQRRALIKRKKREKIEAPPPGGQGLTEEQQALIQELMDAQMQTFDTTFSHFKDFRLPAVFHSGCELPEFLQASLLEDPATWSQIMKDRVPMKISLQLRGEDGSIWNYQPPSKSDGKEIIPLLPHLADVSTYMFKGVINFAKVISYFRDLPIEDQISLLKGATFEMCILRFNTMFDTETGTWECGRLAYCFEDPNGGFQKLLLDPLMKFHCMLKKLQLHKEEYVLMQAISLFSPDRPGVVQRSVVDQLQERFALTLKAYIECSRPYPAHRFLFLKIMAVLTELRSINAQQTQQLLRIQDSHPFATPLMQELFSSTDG
T2 sequence (P19793 1-462 partner): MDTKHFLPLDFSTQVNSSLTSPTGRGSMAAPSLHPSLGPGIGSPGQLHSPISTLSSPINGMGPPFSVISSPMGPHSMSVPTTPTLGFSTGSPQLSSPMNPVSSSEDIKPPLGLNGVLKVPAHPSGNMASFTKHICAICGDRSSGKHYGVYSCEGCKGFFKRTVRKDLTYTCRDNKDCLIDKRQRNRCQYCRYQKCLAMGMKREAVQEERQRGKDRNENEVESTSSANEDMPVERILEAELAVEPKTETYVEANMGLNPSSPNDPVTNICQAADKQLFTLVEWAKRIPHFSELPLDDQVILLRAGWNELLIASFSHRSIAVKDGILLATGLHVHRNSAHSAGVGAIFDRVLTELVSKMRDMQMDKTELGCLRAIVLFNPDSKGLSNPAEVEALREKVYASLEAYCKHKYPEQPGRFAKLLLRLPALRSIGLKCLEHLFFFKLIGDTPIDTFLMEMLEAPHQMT

PXR LBD and SRC-1 RID = PXR LBD and SRC-1 RID (Mus musculus, UniProt O54915); experiment: Mammalian two-hybrid assay, Gal-SRC-1 RID + VP-L-PXR in CV-1 cells; format: cell-based; details: isopimpinellin 50 μM; PCN 10 μM; Figure 7A
Sequence of PXR LBD and SRC-1 RID (Q15788 570-780 partner limits assumed, one chain of several): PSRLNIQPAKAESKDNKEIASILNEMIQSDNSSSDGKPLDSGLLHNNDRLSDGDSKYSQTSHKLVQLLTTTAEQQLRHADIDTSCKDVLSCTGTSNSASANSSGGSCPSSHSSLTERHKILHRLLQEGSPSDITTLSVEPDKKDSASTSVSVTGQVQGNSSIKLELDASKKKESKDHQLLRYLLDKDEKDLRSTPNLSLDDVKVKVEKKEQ
In short: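 Mammalian two-hybrid in CV-1 cells co-transfected with Gal-SRC-1 RID and/or VP-L-PXR, plus MH100-tk-luc reporter and CMX-β-gal. Cells were exposed to compound or solvent control in medium for 18–24 h. Interaction was taken as luciferase activity normalised to β-gal activity; mean ± SD.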

[5] = molecular target: mCAR-LBD fused to the Gal4 DNA binding domain (Mus musculus, UniProt O35627); experiment: CAR transfection assay, Gal4-mCAR LBD fusion reporter in HepG2 cells; format: cell-based, murine; details: HepG2, 4 μM androstanol; 250 nM TC or 0.1–100 μM isopimpinellin, 24 h
Sequence of mCAR-LBD fused to the Gal4 DNA binding domain (O35627 119-358 limits assumed): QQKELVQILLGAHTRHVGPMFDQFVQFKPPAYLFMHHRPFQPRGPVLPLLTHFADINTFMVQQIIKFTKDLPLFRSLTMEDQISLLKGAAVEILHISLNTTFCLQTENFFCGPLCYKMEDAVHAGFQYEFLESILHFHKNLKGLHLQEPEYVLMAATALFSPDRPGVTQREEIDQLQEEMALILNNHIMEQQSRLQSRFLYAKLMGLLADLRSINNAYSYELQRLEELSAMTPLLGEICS

GSTp mRNA = experiment: Northern blot of liver RNA, GSTp mRNA in CAR; format: in vivo, mice; details: isopimpinellin 150 mg/kg p.o. 24 h; TC 3 mg/kg i.p. 6 h
GSTa1 mRNA = experiment: Northern blot of liver RNA, GSTa1 mRNA in CAR; format: in vivo, mice; details: isopimpinellin 150 mg/kg p.o. 24 h; TC 3 mg/kg i.p. 6 h
Cyp2b10 mRNA = experiment: Northern blot of liver RNA, Cyp2b10 mRNA in CAR; details: isopimpinellin 150 mg/kg p.o. 24 h, TC 3 mg/kg i.p. 6 h
Cyp3a11 mRNA = experiment: Northern blot of liver RNA, Cyp3a11 mRNA in CAR; details: isopimpinellin 150 mg/kg p.o. 24 h, TC 3 mg/kg i.p. 6 h
full-length mCAR = full-length mCAR (Mus musculus, UniProt O35627); experiment: CAR transfection assay, full-length mCAR reporter in HepG2 cells; format: cell-based, murine; details: 4 μM androstanol
Sequence of full-length mCAR (O35627 whole entry): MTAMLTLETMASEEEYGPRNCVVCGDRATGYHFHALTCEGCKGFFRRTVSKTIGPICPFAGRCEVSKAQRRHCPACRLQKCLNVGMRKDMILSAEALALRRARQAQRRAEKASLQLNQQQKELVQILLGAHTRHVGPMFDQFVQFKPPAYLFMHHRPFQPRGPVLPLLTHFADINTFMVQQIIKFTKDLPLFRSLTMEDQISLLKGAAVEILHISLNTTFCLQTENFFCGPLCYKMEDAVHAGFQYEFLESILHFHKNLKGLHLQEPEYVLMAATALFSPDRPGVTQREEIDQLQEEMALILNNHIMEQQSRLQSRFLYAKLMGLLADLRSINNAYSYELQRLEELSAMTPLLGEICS
In short: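 HepG2 cells in DMEM with 10% FBS were plated at 10^5 per well in charcoal-stripped serum. They were co-transfected with pCMX-mCAR or empty pCMX, a […] (LXRE)3 firefly luciferase reporter and a pRL-tk renilla control. At 70–80% confluence, cells got 4 μM androstanol, 0.1% DMSO or 4 μM […] plus 250 nM reference agonist or 0.1–100 μM test compound. After 24 h, firefly/renilla ratio was read; mean ± SD, ≥3 experiments.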

COc1c2occc2cc2ccc(=O)oc12 [8-methoxypsoralen]
pEC50 (rat PXR): 4.85
pEC50 (human PXR): 4.85

CCC1(c2ccccc2)C(=O)NC(=O)NC1=O [PB, Phenobarbital, reference compound]
P450 1 activity (ethoxyresorufin), liver microsomes (P450s 1A1/2): significant increase
Increase in P450 2B activity (pentoxyresorufin), liver microsomes (P450s 2B9/10): significant increase
Increase in P450 3A activity (testosterone), liver microsomes (P450 3A11 [1]): 3–4 fold
P450 content, liver microsomes (P450): increased
Increase in NQO activity, liver cytosol (NQO): not significantly different from the control group
Liver cytosolic GSTμ protein expression (western blot densitometry) (GSTμ): greater effect
P450 1A1/1A2 protein expression (western blot densitometry) (P450 1A1/1A2): increased
P450 2B10 protein expression (western blot densitometry) (P450 2B10): increased
P450 3A11 protein expression (western blot densitometry) (P450 3A11 [2]): increased

CC(=O)[C@H]1[C@H](C#N)C[C@H]2[C@@H]3CC=C4C[C@@H](O)CC[C@]4(C)[C@H]3CC[C@@]21C [PCN, reference compound]
Max (concentration to reach maximal effect), GAL-PXR (PXR [3]): 3,000 nM
ED50, GAL-PXR activation (PXR [3]; luciferase normalized by β-gal): 0.063 µM
Max (concentration to reach maximal effect), PXR-DR3 (PXR [4]): 100 nM
ED50, PXR-DR3 activation (PXR [4]; 18–24 h): 0.02 µM
Induced interaction of PXR LBD and SRC-1 RID compared to the control (PXR LBD and SRC-1 RID): similar

Clc1cnc(Oc2ccc(Oc3ncc(Cl)cc3Cl)cc2)c(Cl)c1 [TC, 1,4-bis[2-(3,5-dichloropyridyloxy)]benzene, reference compound]
Effect on the inhibitory effect of androstanol on Gal4 reporter expression (mCAR-LBD) [5]: counteracted
Increase in hepatic GSTp mRNA, CAR(−/−) mice (GSTp mRNA): no increase
Increase in hepatic GSTp mRNA, female CAR(+/+) mice (GSTp mRNA): ~ 4 fold
Increase in hepatic GSTa1 mRNA, female CAR(−/−) mice (GSTa1 mRNA): did not increase
Increase in hepatic GSTa1 mRNA, male CAR(−/−) mice (GSTa1 mRNA): did not increase
Increase in hepatic GSTa1 mRNA, male and female CAR(+/+) mice (GSTa1 mRNA): 8–10 fold
Induction of hepatic Cyp2b10 mRNA, CAR(−/−) mice (Cyp2b10 mRNA): absent
Induction of hepatic Cyp2b10 mRNA, CAR(+/+) mice (Cyp2b10 mRNA; male and female): ~ 4 fold
Induction of hepatic Cyp3a11 mRNA, CAR(−/−) mice (Cyp3a11 mRNA): absent
Induction of hepatic Cyp3a11 mRNA, CAR(+/+) mice (Cyp3a11 mRNA; male and female): ~ 4 fold

C[C@@]12CCC[C@H]1[C@@H]1CC[C@H]3C[C@@H](O)CC[C@]3(C)[C@H]1CC2 [androstanol]
Constitutive CAR transactivation (full-length mCAR): blocked
